According to article PMC8738139 (Neuron, 2021):

Target: CNGA1 (Homo sapiens, UniProt P29973+Q14028)
Experiment: cryo-EM structures
Type: cell-based
How it was run: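 HEK293 cells co-transfected with human CNGA1/B1 and a GFP marker, then trypsinised and re-plated 48 h later. Whole-cell currents recorded at 100 mV. Pipette: 140 mM KCl, 5 mM EGTA, 10 mM HEPES pH 7.4, 1 mM cGMP. Bath: 140 mM NaCl, 4 mM KCl, 1 mM EGTA, 10 mM HEPES pH 7.4 plus varied test compound. Ki from Hill fit; mean ± SEM, n=5.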

Chain of CNGA1 (P29973 141-686): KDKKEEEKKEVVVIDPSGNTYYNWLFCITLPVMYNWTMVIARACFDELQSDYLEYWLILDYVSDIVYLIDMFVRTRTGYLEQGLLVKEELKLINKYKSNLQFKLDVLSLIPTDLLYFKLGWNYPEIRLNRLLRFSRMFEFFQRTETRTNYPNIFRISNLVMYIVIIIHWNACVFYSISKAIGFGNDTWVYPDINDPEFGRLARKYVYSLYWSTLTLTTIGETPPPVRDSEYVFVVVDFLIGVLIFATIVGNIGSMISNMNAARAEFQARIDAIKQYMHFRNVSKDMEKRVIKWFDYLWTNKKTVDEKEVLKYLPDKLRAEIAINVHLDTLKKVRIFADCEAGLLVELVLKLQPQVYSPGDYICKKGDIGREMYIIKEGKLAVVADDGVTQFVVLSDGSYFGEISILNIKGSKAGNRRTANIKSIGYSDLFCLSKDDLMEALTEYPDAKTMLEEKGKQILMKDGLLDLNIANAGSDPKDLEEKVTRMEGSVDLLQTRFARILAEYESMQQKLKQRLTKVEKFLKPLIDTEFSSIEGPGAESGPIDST
Chain of CNGA1 (Q14028 456-1251): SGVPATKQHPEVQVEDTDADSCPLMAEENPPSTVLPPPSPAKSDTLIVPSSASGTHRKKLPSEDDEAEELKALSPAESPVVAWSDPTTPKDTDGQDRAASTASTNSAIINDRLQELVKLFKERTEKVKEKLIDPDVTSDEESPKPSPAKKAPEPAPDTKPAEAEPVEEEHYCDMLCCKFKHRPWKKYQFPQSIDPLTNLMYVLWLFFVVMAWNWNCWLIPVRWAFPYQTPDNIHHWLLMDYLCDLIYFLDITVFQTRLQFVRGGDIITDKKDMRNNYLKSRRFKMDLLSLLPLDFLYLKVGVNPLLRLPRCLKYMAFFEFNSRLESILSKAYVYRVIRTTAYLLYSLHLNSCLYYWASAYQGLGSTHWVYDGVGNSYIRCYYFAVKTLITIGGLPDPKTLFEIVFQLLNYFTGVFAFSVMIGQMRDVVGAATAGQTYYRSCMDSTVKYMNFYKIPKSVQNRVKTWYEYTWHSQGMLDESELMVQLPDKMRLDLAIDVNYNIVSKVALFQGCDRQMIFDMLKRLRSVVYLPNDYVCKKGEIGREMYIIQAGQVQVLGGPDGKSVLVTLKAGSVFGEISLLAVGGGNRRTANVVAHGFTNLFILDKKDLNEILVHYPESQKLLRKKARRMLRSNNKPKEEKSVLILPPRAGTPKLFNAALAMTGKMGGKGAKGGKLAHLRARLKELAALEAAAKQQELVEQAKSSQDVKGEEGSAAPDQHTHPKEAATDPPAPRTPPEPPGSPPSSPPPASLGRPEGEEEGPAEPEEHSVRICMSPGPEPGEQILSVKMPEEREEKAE

Question: With COc1ccc([C@H]2Sc3ccccc3N(CCN(C)C)C(=O)[C@H]2OC(C)=O)cc1 [L-cis-Diltiazem] as the molecule, how does the Ki read?
Answer: 3.68 ± 0.13 µM
